Results from article PMC11704051 (Nature Communications, 2025).
Values joined by “and” are separate entries in the source; they are usually repeats but may differ in a detail not shown here. Equal values may be shown once.

Experiments:
SAM = test: Plasma SAM concentration; type: in vivo, human
Method in brief: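 Plasma SAM was quantified by LC-MS/MS. Baseline blood was drawn twice at screening and before the single oral dose on C0D-3. At steady state (C1D15) sampling was pre-dose and 0.5, 1, 2, 3, 4, 6, 8 and 24 h post-dose, with daily oral dosing at 50–400 mg QD or 200 mg BID. The read-out was percent change from baseline.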

OATP1B1 = settings: known potential; cited from earlier work
[1] = system: patients with advanced malignancies; test: Phase 1 trial: safety and tolerability; type: in vivo, human; settings: for DLT: cycle 1; for Patients with any TRAE / TRAE Anemia / TRAE Blood bilirubin increased/hyperbilirubinemia / TRAE Diarrhea / TRAE Fatigue / TRAE Nausea / TRAE Rash (rash, rash macular, rash maculo-popular) / TRAE Thrombocytopenia /platelet count decrease: n = 40
Method in brief: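 Monitoring covered AEs graded by NCI-CTCAE v4.03, SAEs, laboratory values, clinical examinations, vital signs, ECOG status, ophthalmology and ECG. DLTs were assessed over cycle 1 (28 days) of oral single-agent dosing (50–400 mg QD, 200 mg BID). Escalation used a two-parameter BLRM with EWOC: reference 650 mg total daily dose, target DLT interval [0.16, 0.33], <25% chance of excessive toxicity, increments ≤100%.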

[2] = system: MTAP-deleted cancer cell lines; settings: multiple MTAP-deleted cancer cell lines; cited from earlier work
MTAP-null tumors = settings: cited from earlier work
UGT1A1 = settings: known potential; cited from earlier work
mouse = mouse GLP toxicology study, non-tolerated doses; cited from earlier work
SDMA residues = test: SDMA by IHC; type: in vivo, human; settings: NSCLC patient, 50 mg QD
Method in brief: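 Paired core-needle biopsies (archival or fresh) were taken at screening/baseline and at the end of cycle 1. Tissue was fixed in 10% […] buffered formalin and paraffin-embedded. H&E confirmed tumour content, and SDMA in tumour cells was scored by IHC as an H-score. Paired comparison used a two-sided Wilcoxon matched-pairs test.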

methionine = test: Plasma methionine concentration; type: in vivo, human; settings: steady state (C1D15)
[3] = Plasma pharmacokinetics of AG-270/S095033; type: in vivo, human
[4] = system: advanced solid tumors with homozygous deletion of CDKN2A/MTAP and/or loss of MTAP protein; test: Phase 1 trial: antitumor activity by RECIST v1.1, treatment duration; type: in vivo, human
Method in brief: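 Adults with advanced solid tumour or lymphoma (homozygous CDKN2A and/or MTAP deletion by local FISH or sequencing, and/or central MTAP IHC with ≤20% positive tumour cells) took test compound orally on an empty stomach. Dosing was 50–400 mg QD or 200 mg BID: a single dose on C0D-3, then daily from C1D1 in 28-day cycles until progression or toxicity. Local investigators scored response by RECIST v1.1 (Lugano for lymphoma).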

[5] = system: MTAP-deleted urothelial cancer and lung cancer; settings: cited from earlier work
[6] = monotherapy expansion, MTAP-deleted urothelial cancer and lung cancer

Compound: COc1ccc(-c2c(Nc3ccccn3)[nH]c3c(C4=CCCCC4)c(-c4ccccc4)nn3c2=O)cc1 [AG-270/S095033]
- Mean reduction from baseline plasma SAM concentration (SAM; C1D15, 400 mg QD): ~ 54%
- Decrease of plasma SAM concentration from baseline, range across doses (SAM; C1D15, 50–200 mg QD and 200 mg BID): 65–70%
- Inhibition of hepatocyte transporter OATP1B1 (OATP1B1): inhibit
- Patients with dose-limiting ≥grade 3 / acute liver injury ([1]; 200 mg BID): two patients
- Severity of thrombocytopenia ([1]; 200 mg BID): Higher grade thrombocytopenia
- DLT ([1]; 1 patient at 100 mg QD): Grade 2 hypersensitivity reaction
- DLT ([1]; 1 patient at 150 mg QD): Grade 3 hyperbilirubinemia and Grade 3 maculo-papular rash
- DLT ([1]; 1 patient at 200 mg QD): Grade 3 neutrophil count decreased
- Patients who experienced a TEAE of Grade ≥3 ([1]; 40 patients): 67.5%
- Patients with AEs leading to permanent treatment discontinuation ([1]; 40 patients): 5.0%
- Patients with TRAEs of Grade ≥3 ([1]; 40 patients): 17.5%
- Patients with at least one DLT during cycle 1 ([1]; 40 patients): 10%
- Patients with fatal SAEs (none related to treatment) ([1]; 40 patients): 5.0%
- Patients with serious adverse events (SAEs) regardless of relationship ([1]; 40 patients): 57.5%
- Patients with worst post-baseline ECOG score of 2 ([1]; 40 patients): 20.0%
- Patients with worst post-baseline ECOG score of 3 ([1]; 40 patients): 2.5%
- SAE abdominal pain ([1]; 40 patients): 5.0%
- SAE liver injury ([1]; 40 patients): 5.0%
- SAE pancreatitis ([1]; 40 patients): 5.0%
- SAE sepsis ([1]; 40 patients): 5.0%
- SAE tumor pain ([1]; 40 patients): 5.0%
- TEAE non-serious blurred vision (not related to treatment) ([1]; 40 patients): 5%
- TEAE non-serious supraventricular tachycardia ([1]; 40 patients): 2.5%
- TEAE non-serious tachycardia ([1]; 40 patients): 5%
- TEAE optic disc hemorrhage (not related to treatment) ([1]; 40 patients): 2.5%
- TEAE retinal hemorrhage (not related to treatment) ([1]; 40 patients): 2.5%
- TEAE serious atrial fibrillation ([1]; 40 patients): 2.5%
- TEAE serious electrocardiogram T wave inversion ([1]; 40 patients): 2.5%
- TEAE serious sinus tachycardia ([1]; 40 patients): 2.5%
- TRAE blood bilirubin increase, any grade ([1]; 40 patients): 15%
- TRAE hyperbilirubinemia, any grade ([1]; 40 patients): 12.5%
- TRAE thrombocytopenia, any grade ([1]; 40 patients): 10%
- Patients with any TRAE ([1]; All Grades): 28 n (%) and 28 (70.0) n (%)
- TRAE Anemia ([1]; All Grades): 4 n (%) and 4 (10.0) n (%)
- TRAE Blood bilirubin increased/hyperbilirubinemia ([1]; All Grades): 10 n (%) and 10 (25.0) n (%)
- TRAE Diarrhea ([1]; All Grades): 3 (7.5) n (%)
- TRAE Fatigue ([1]; All Grades): 10 n (%) and 10 (25.0) n (%)
- TRAE Nausea ([1]; All Grades): 3 (7.5) n (%)
- TRAE Rash (rash, rash macular, rash maculo-popular) ([1]; All Grades): 6 (15.0) n (%)
- TRAE Thrombocytopenia /platelet count decrease ([1]; All Grades): 7 (17.5) n (%)
- Patients with any TRAE ([1]; Grade 1): 10 (25.0) n (%)
- TRAE Anemia ([1]; Grade 1): 1 (2.5) n (%)
- TRAE Blood bilirubin increased/hyperbilirubinemia ([1]; Grade 1): 1 (2.5) n (%)
- TRAE Diarrhea ([1]; Grade 1): 2 (5.0) n (%)
- TRAE Fatigue ([1]; Grade 1): 3 (7.5) n (%)
- TRAE Nausea ([1]; Grade 1): 3 (7.5) n (%)
- TRAE Rash (rash, rash macular, rash maculo-popular) ([1]; Grade 1): 3 (7.5) n (%)
- TRAE Thrombocytopenia /platelet count decrease ([1]; Grade 1): 2 (5.0) n (%)
- Patients with any TRAE ([1]; Grade 2): 11 (27.5) n (%)
- TRAE Anemia ([1]; Grade 2): 2 (5.0) n (%)
- TRAE Blood bilirubin increased/hyperbilirubinemia ([1]; Grade 2): 6 (15.0) n (%)
- TRAE Diarrhea ([1]; Grade 2): 1 (2.5) n (%)
- TRAE Fatigue ([1]; Grade 2): 7 (17.5) n (%)
- TRAE Nausea ([1]; Grade 2): 0 n (%)
- TRAE Rash (rash, rash macular, rash maculo-popular) ([1]; Grade 2): 1 (2.5) n (%)
- TRAE Thrombocytopenia /platelet count decrease ([1]; Grade 2): 2 (5.0) n (%)
- Patients with any TRAE ([1]; Grade 3): 6 (15.0) n (%)
- TRAE Anemia ([1]; Grade 3): 1 (2.5) n (%)
- TRAE Blood bilirubin increased/hyperbilirubinemia ([1]; Grade 3): 4 (10.0) n (%)
- TRAE Diarrhea ([1]; Grade 3): 0 n (%)
- TRAE Fatigue ([1]; Grade 3): 0 n (%)
- TRAE Nausea ([1]; Grade 3): 0 n (%)
- TRAE Rash (rash, rash macular, rash maculo-popular) ([1]; Grade 3): 2 (5.0) n (%)
- TRAE Thrombocytopenia /platelet count decrease ([1]; Grade 3): 3 (7.5) n (%)
- Patients with any TRAE ([1]; Grade 4): 1 (2.5) n (%)
- TRAE Anemia ([1]; Grade 4): 0 n (%)
- TRAE Blood bilirubin increased/hyperbilirubinemia ([1]; Grade 4): 0 n (%)
- TRAE Diarrhea ([1]; Grade 4): 0 n (%)
- TRAE Fatigue ([1]; Grade 4): 0 n (%)
- TRAE Nausea ([1]; Grade 4): 0 n (%)
- TRAE Rash (rash, rash macular, rash maculo-popular) ([1]; Grade 4): 0 n (%)
- TRAE Thrombocytopenia /platelet count decrease ([1]; Grade 4): 0 n (%)
- Treatment-related increases in transaminases ([1]; between the 100 mg and 400 mg dose levels): Low grade (Grade 1–2)
- Severity of thrombocytopenia ([1]; doses between 100 and 200 mg QD): largely Grade 1–2
- Effect on ECG parameters ([1]; in vivo): no discernable effect
- Time to resolution of erythematous rashes after stopping treatment ([1]; in vivo): ≤ 1 week
- Patients with PR interval >200 ms ([1]; maximum post-baseline value): 10.0%
- Patients with QRS duration >120 ms ([1]; maximum post-baseline value): 7.5%
- Patients with QT/QTc interval >450 ms ([1]; maximum post-baseline value): 15.0%
- Patients with QT/QTc interval increase from baseline >30 ms ([1]; maximum post-baseline value): 10.0%
- Patients with any TEAE ([1]; n=40): 40 N (%)
- TEAE Blood bilirubin increased ([1]; n=40): 9 N (%)
- TEAE Decreased appetite ([1]; n=40): 8 N (%)
- TEAE Diarrhoea ([1]; n=40): 8 N (%)
- TEAE Dyspnoea ([1]; n=40): 8 N (%)
- TEAE Fatigue ([1]; n=40): 17 N (%)
- TEAE Nausea ([1]; n=40): 13 N (%)
- ≥ Grade 3 TEAE Bilirubin increased ([1]; n=40): 4 N (%)
- Treatment-related clinically significant retinopathy ([1]; ophthalmologic examinations at screening and during treatment): No treatment-related events of clinically significant retinopathy were reported
- Maximum tolerated dose (MTD) ([1]; oral, 28-day cycles): 200 mg QD
- Increases in unconjugated bilirubin ([1]; patients, across doses): Asymptomatic, exposure-dependent and reversible increases in unconjugated bilirubin were observed starting at 100 mg QD
- Effect on cell proliferation [2]: robust decrease in cell proliferation
- Effect on SAM levels (MTAP-null tumors; mice bearing MTAP-null tumors): reduce the levels of SAM in both plasma and tumor tissue
- Effect on tumor growth (MTAP-null tumors; mice bearing MTAP-null tumors): inhibit tumor growth in a dose- and drug exposure-dependent manner
- Reduction in plasma SAM concentration associated with maximum tumor growth inhibition (MTAP-null tumors; preclinical models): 60–80%
- Inhibition of UGT1A1 (UGT1A1): inhibit
- Retinal finding (mouse): non-reversible retinal atrophy at non-tolerated doses
- SDMA reduction after 1 cycle of treatment (SDMA residues): 39%
- Change in plasma methionine concentrations (methionine): increases in methionine concentrations in a drug exposure-dependent manner up to 200 mg QD
- Increase of plasma concentrations with dose ([3]; 50 mg to 200 mg): dose-proportional manner from 50 mg to 200 mg
- Exposure relative to dose ([3]; 400 mg QD): less than dose proportional
- Cmax ([3]; human, plasma, oral, Geometric mean Cmax, range across the dosing cohorts, C1D15): 1710 to 13600 ng/mL
- half-life ([3]; human, plasma, oral, Geometric mean accumulation-based (effective) half-life (T½eff), range, C1D15, 50 to 200 mg QD and 200 mg BID): 43 to 99 h
- Tmax ([3]; human, plasma, oral, Median Tmax, range across the dosing cohorts, C1D15): 1 to 6 h
- half-life ([3]; human, plasma, oral, Median terminal half-life (t½), range across the tested doses): 16 to 38 h
- Time at which steady-state was achieved (mean plasma trough concentrations) ([3]; most of the cohorts): ≤ 15 days
- Patients with SD for 4 months or longer ([4]; 40 patients): 12.5%
- Disease control rate (CR+PR+SD≥16 weeks) ([4]; 40 patients, 95%–CI 7.3, 32.8): 17.5%
- BOR Not evaluable (NE) ([4]; Total (n=40)): 7 n (%)
- BOR Partial response (PR) ([4]; Total (n=40)): 2 n (%)
- Duration of partial response ([4]; patient, sex cord stromal cell cancer, 100 mg QD): 28 months

Compound: Nc1nc(=O)n(-c2ccccc2Cl)c2nc(C(F)(F)F)ccc12 [IDE397]
- Patients achieving a PR ([5]; Phase 2 expansion, squamous NSCLC and bladder cancer): two out of eight patients
- Disease control rate [5, 6]: ~ 94%
- Overall response rate [5, 6]: ~ 39%
- ctDNA molecular response rate [5, 6]: ~ 81%
